Screens as filed in PubChem BioAssay.
The sample as a whole holds a higher share of hits than the screen did.
RORA inh: blocks the human nuclear receptor RORA | P35398 | 65,000 compounds, 0.43% hits | CHO-K1 Gal4-RORA LBD luciferase reporter, luminescence | inhibition, % at 10 µM | AID 561;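 active = inhibition above the mean of all tested compounds plus 3 SD, cut at about 52% in these data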
Target sequence (P35398 whole entry, looked up, the tested form may be a part): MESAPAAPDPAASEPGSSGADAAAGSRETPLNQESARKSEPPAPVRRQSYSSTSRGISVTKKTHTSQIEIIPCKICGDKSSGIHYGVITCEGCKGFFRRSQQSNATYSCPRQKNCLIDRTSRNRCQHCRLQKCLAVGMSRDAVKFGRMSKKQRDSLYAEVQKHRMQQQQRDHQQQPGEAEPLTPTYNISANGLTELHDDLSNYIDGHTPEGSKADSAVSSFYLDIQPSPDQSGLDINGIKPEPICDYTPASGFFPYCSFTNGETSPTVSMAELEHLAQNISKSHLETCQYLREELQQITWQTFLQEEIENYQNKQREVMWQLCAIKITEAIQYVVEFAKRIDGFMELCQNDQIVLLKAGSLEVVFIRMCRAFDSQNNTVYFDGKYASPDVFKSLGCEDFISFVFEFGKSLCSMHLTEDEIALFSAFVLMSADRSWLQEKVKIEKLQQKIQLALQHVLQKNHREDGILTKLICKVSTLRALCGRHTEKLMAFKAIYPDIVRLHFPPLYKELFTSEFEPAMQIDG
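Test system – CHO-K1 Gal4-RORA LBD luciferase reporter cells · Schedule – 20 h at 37 °C · Signal – luminescence from basal luciferase reporter expression · Measure – percent inhibition of basal reporter luminescence, control-normalized · Control set – -RORA mock-transfected DMSO wells 100%, +RORA DMSO wells 0%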
Large screens that a line does not name were inactive.

NC(=O)CSc1nnc(Cc2ccc3c(c2)OCO3)n1C1CCCCC1	none
COc1ccc(C2/C(=C(/O)c3cnn(-c4ccccc4)c3C)C(=O)C(=O)N2CCN(C)C)cc1OC (centres undefined)	none
Cc1cc(NC(=O)COc2cccc3cccnc23)no1	none
Cc1nc(NC(=O)C2CC3CCCC(C2)C3=O)sc1C (centres undefined)	none
O=S(=O)(Cc1ccccc1)N1CCc2ccccc21	none
O=C(CN1CCN(S(=O)(=O)c2ccc(Br)cc2)CC1)Nc1ccccc1F	none
O=C(NCc1ccncc1)c1cccc(F)c1	none
Cc1ccc(CNC(=O)C2CNc3cc(C)ccc3O2)cc1 (centres undefined)	none
CCOC(=O)N1CCN(C(=O)CSc2nnc(Cc3ccccc3)o2)CC1	none
CCCCOc1ccc(C2(C)CC(=O)NC2=O)cc1 (centres undefined)	none
COc1ccc(S(=O)(=O)N(CC(=O)Nc2cc(C)on2)Cc2ccccc2)cc1	none
CCN(CC)c1ccc(C2C3CCCCC3(O)CCN2CC(=O)N2CCCCC2)cc1 (centres undefined)	none
O=C(Nc1nc(-c2ccccn2)cs1)c1ccc(Cl)s1	RORA inh 65
CC(=O)c1sc(NC(=O)C2(F)C(F)(F)C(F)(F)C(F)(F)C(F)(F)C2(F)F)nc1C	RORA inh 90
CN(C)c1nc(N)nc(Cn2ccnc2)n1	none
O=C1C2C3C=CC(C3)C2C(=O)N1c1ccc(-c2nc3ccccc3o2)cc1 (centres undefined)	none
CCOc1ccccc1-n1c(COc2ccc(C)cc2)nnc1SCC(N)=O	none
NC(=O)CC1NC(=O)c2ccccc21 (centres undefined)	none
COc1ccc(NC(=O)c2cc3ccccc3o2)cc1	none
CNc1ccccc1-n1ccc(-c2ccccc2)n1	none
CCOc1ccc(C(=O)N2CCCC2C(=O)O)cc1 (centres undefined)	none
COc1ccc(S(=O)(=O)Cc2ccc(C(=O)NCc3ccc(F)cc3)o2)cc1	none
Cc1cc(C(=O)Nc2ccccn2)no1	none
Cc1ccc(Sc2oc(/C=N/n3cnnc3)cc2Br)cc1	none
COC(=O)c1c(N2C(=O)CCC2=O)sc2c1CCCC2	none
CCC1CCCCN1C(=O)COC(=O)c1ccc(S(=O)(=O)N2CCOCC2)cc1 (centres undefined)	none
CCOC(=O)c1c(C)[nH]c(C(=O)COC(=O)CNC(=O)C2CCCCC2)c1C	none
CCOC(=O)C1CCN(C(=O)Nc2ccccc2Cl)CC1	none
c1ccc2nc(-c3nc4ccccc4o3)ccc2c1	RORA inh 58
CCC12CN(C(=O)c3ccc(OC)cc3)CC(CC)(CN(C(=O)c3ccc(OC)cc3)C1)C2=O	none
Cc1ccc(S(=O)(=O)NCc2ccncc2)cc1	RORA inh 56
COc1ccc(S(=O)(=O)N2CCC(n3cnc4cc(C(F)(F)F)ccc43)CC2)cc1	none
COc1cc2c(cc1OC)C(C)N(C(=O)c1cc3ccccc3o1)CC2 (centres undefined)	RORA inh 64
CCOc1ccc(OCc2cccc(C(=O)N3CCOCC3)c2)cc1	RORA inh 77
CCCNc1nc2c(c(=O)n(C)c(=O)n2C)n1Cc1cccc(C)c1	RORA inh 55
CC(=O)N1CCCc2cc(S(=O)(=O)NCc3ccc(C)cc3)ccc21	none
Cc1ccc2c(c1)nnn2C1CCN(S(C)(=O)=O)CC1	none
CCOC(=O)NCCc1c(C)nc2c(c(C)nn2C(C)(C)C)c1C	none
Clc1ncn(C23CC4CC(CC(C4)C2)C3)n1	none
COc1ccc(NC(=O)Cn2c(C)cc(=O)c3cccc(OC)c32)cc1	none
O=C(CSCc1ccc(Br)cc1)N1CCOCC1	none
O=C(NC1CCCCC1)C1CCN(S(=O)(=O)N2CCOCC2)CC1	none
COc1ccc(S(=O)(=O)NCCc2ccc(F)cc2)cc1	none
Cc1cc(C(F)(F)F)c2c(N)c(C(=O)Nc3cc(C)on3)sc2n1	none
CC(C)OC(=O)C(NC(=O)c1ccccc1)=C1CCCCC1	none
Cc1cc(C)n2nc(SCc3cc(=O)n4ccccc4n3)nc2n1	none
CCOC(=O)c1cnc(SCC(=O)c2ccccc2)nc1N	none
O=c1oc2c3c4c(cc2cc1-c1nc2ccccc2[nH]1)CCCN4CCC3	none
Cc1nnc(SCc2ccccc2Cl)n1CC1CCCO1 (centres undefined)	none
O=C1C(=O)N(CCCN2CCOCC2)C(c2ccccn2)/C1=C(\O)c1ccc2c(c1)OCCO2 (centres undefined)	none
Clc1ccc(OCCN2CCN(c3ncnc4sccc34)CC2)cc1	RORA inh 81
Cc1ccc2c(c1)nnn2C1CCN(S(=O)(=O)c2ccc(C(=O)N3C(C)CCCC3C)cc2)CC1 (centres undefined)	RORA inh 63
COc1ccc(CCC(=O)NCc2cnn(C)c2)cc1	none
Cn1nc(C(C)(C)C)cc1C(=O)NCc1ccc(N2CCCC2=O)cc1	RORA inh 86
CC(=O)N1CCC2(CC1)CC(=O)c1cc(OCC(=O)NCc3ccco3)ccc1O2	none
Cc1cc2c(cc(C(=O)OCC(=O)NCc3cccs3)n2C(C)C)o1	none
Cc1cc(C(=O)CSc2nc3ccccc3[nH]2)c(C)n1C	none
CN(CC(=O)NCc1ccco1)S(=O)(=O)c1ccc2c(c1)n(C)c(=O)c(=O)n2C	none
Clc1ccc(-c2nnc(NC3=NCCCCC3)o2)cc1	RORA inh 65
Cc1cccc(OCC(O)CN2CCN(C3CCCCC3)CC2)c1 (centres undefined)	none
Cc1cc(/C=c2/sc3nc4ccccc4n3c2=O)c(C)n1-c1ccccn1	RORA inh 87
CC1(C)CC(=O)c2cc(OCC(=O)NCCN3CCCc4ccccc43)ccc2O1	none
Cc1cc(C)n2nc(SCC(=O)NCc3ccco3)nc2n1	none
Cc1ccc(C(=O)/C=C/Nc2ccccn2)cc1	RORA inh 90
Cc1cc(C(=O)CSc2nnc(-c3ccccc3)n2-c2ccccc2)c(C)n1-c1ncn[nH]1	none
